Data from ChEMBL document CHEMBL3098028, “Synthesis and in vitro and in vivo pharmacological evaluation of new 4-aminoquinoline-based compounds” (ACS Med Chem Lett, 2013).
pIC50: −log10 of the molar value. In brackets after ≈: the same amount, converted by molar mass.

Key:
Plasmodium berghei [1] = experiment: Antimalarial activity against Plasmodium berghei ANKA infected in C57BL/6 mouse assessed as reduction in parasitemia at 1 mg/kg, po qd for 4 days measured on day 7 by light microscopic analysis relative to control; type: functional; parameters: scale not given: the % may be the effect or the level left
In short: (§1)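 Male C57/BL6 mice were infected with P. berghei ANKA and dosed orally once daily for four days at 1, 10, 5 or 20 mg/kg, with 5 mice per dose group. The negative control received blank formulation solution. Blood smears were taken on days 3, 5 and 7, and parasitemia was read by light microscopy. The result is % parasitemia reduction on day 7 versus placebo.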

Plasmodium berghei [2] = experiment: Antimalarial activity against Plasmodium berghei ANKA infected in C57BL/6 mouse assessed as reduction in parasitemia at 5 mg/kg, po qd for 4 days measured on day 7 by light microscopic analysis relative to control; type: functional; parameters: scale not given: the % may be the effect or the level left; in short: as §1
Plasmodium berghei [3] = experiment: Antimalarial activity against Plasmodium berghei ANKA infected in C57BL/6 mouse assessed as reduction in parasitemia at 10 mg/kg, po qd for 4 days measured on day 7 by light microscopic analysis relative to control; type: functional; parameters: scale not given: the % may be the effect or the level left; in short: as §1
Plasmodium berghei [4] = experiment: Antimalarial activity against Plasmodium berghei ANKA infected in C57BL/6 mouse assessed as reduction in parasitemia at 20 mg/kg, po qd for 4 days measured on day 7 by light microscopic analysis relative to control; type: functional; parameters: scale not given: the % may be the effect or the level left; in short: as §1
Mus musculus [5] = experiment: AUC (0 to infinity) in C57BL/6 mouse at 20 mg/kg, po; type: ADME, organism-based, Plasma; parameters: time infinity, dose 20 mg/kg, route oral; conditions: in vivo
In short: (§2)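 Healthy male C57/BL6 mice received a single intravenous dose (2.5 or 5.0 mg/kg) or oral dose (20 or 40 mg/kg). Plasma concentrations were followed over time to give AUC0-∞ in min·μmol/L, alongside t1/2, CL, Vd, Vss, Cmax, Tmax and oral bioavailability. Values are means of five animals.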

Mus musculus [6] = experiment: AUC (0 to infinity) in C57BL/6 mouse at 40 mg/kg, po; type: ADME, organism-based, Plasma; parameters: time infinity, dose 40 mg/kg, route oral; conditions: in vivo; in short: as §2
Mus musculus [7] = experiment: AUC (0 to infinity) in C57BL/6 mouse at 5 mg/kg, iv; type: ADME, organism-based, Plasma; parameters: dose 5 mg/kg, route intravenous, time infinity; conditions: in vivo; in short: as §2
Mus musculus [8] = experiment: AUC (0 to infinity) in C57BL/6 mouse at 2.5 mg/kg, iv; type: ADME, organism-based, Plasma; parameters: time infinity, dose 2.5 mg/kg, route intravenous; conditions: in vivo; in short: as §2
Liver microsome [9] = experiment: Drug metabolism in rat liver microsomes assessed as 2-(5-((4-chlorophenyl)(2-(7-chloroquinolin-4-ylamino)ethylamino)methyl)-1H-tetrazol-1-yl)-2-methylpropan-1-ol level at 5 uM after 1 hr by LC-MS/MS analysis; type: ADME
Liver microsome [10] = experiment: Drug metabolism in rat liver microsomes assessed as 4-(2-((1-tert-butyl-1H-tetrazol-5-yl)(4-chlorophenyl)methylamino)ethylamino)-7-chloroquinoline 1-oxide level at 5 uM after 1 hr by LC-MS/MS analysis; type: ADME
Liver microsome [11] = experiment: Drug metabolism in human liver microsomes assessed as 2-(5-((4-chlorophenyl)(2-(7-chloroquinolin-4-ylamino)ethylamino)methyl)-1H-tetrazol-1-yl)-2-methylpropan-1-ol level at 5 uM after 1 hr by LC-MS/MS analysis; type: ADME
Liver microsome [12] = experiment: Drug metabolism in human liver microsomes assessed as 4-(2-((1-tert-butyl-1H-tetrazol-5-yl)(4-chlorophenyl)methylamino)ethylamino)-7-chloroquinoline 1-oxide level at 5 uM after 1 hr by LC-MS/MS analysis; type: ADME
[13] = Drug metabolism in hepatocytes (unknown origin) assessed as 2-(5-((4-chlorophenyl)(2-(7-chloroquinolin-4-ylamino)ethylamino)methyl)-1H-tetrazol-1-yl)-2-methylpropan-1-ol level at 5 uM after 6 hrs by LC-MS/MS analysis; type: ADME, cell-based, Hepatocyte
[14] = Drug metabolism in hepatocytes (unknown origin) assessed as 4-(2-((1-tert-butyl-1H-tetrazol-5-yl)(4-chlorophenyl)methylamino)ethylamino)-7-chloroquinoline 1-oxide level at 5 uM after 6 hrs by LC-MS/MS analysis; type: ADME, cell-based, Hepatocyte
[15] = Hepatic extraction ratio in mouse liver microsomes at 1 uM after 40 mins; type: ADME, Microsome; conditions: read-out: ERH
[16] = Hepatic extraction ratio in human liver microsomes at 1 uM after 40 mins; type: ADME; conditions: read-out: ERH
CHO = experiment: Cytotoxicity against CHO cells; type: cell-based; conditions: Cricetulus griseus
[17] = Kinetic solubility of the compound in 0.01 M HCl at pH 2 after 2 hrs by HPLC analysis; type: physicochemical; conditions: read-out: Kinetic_solubility
[18] = Kinetic solubility of the compound in phosphate buffered saline at pH 7.4 after 2 hrs by HPLC analysis; type: physicochemical; conditions: read-out: Kinetic_solubility
Plasmodium falciparum [19] = experiment: Resistance index, ratio of IC50 for chloroquine-resistant Plasmodium falciparum K1 to IC50 for chloroquine-sensitive Plasmodium falciparum 3D7; type: functional
Plasmodium falciparum [20] = experiment: Antiplasmodial activity against chloroquine-resistant Plasmodium falciparum W2 after 24 hrs by [3H]hypoxanthine incorporation assay; type: functional, organism-based
In short: (§3)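 Antiplasmodial testing was done at the Swiss Tropical and Public Health Institute. Chloroquine, the reference drug, was tested as its diphosphate salt.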

Plasmodium falciparum [21] = experiment: Antiplasmodial activity against chloroquine-resistant Plasmodium falciparum K1 after 24 hrs by [3H]hypoxanthine incorporation assay; type: functional, organism-based; in short: as §3
Plasmodium falciparum [22] = experiment: Antiplasmodial activity against chloroquine-sensitive Plasmodium falciparum 3D7 after 24 hrs by [3H]hypoxanthine incorporation assay; type: functional, organism-based; in short: as §3

CC(C)(C)n1nnnc1C(NCCNc1ccnc2cc(Cl)ccc12)c1ccc(Cl)c(Cl)c1 (configuration not stated) gave an Activity (Plasmodium berghei [1]) of 22.7%, an Activity (Plasmodium berghei [2]) of 46.9% and an Activity (Plasmodium berghei [3]) of 41.4%. The Activity (Plasmodium berghei [4]) was 44.5%, the AUC (Mus musculus [5]) was 256 µmol·min/L and the AUC (Mus musculus [6]) was 287 µmol·min/L. For the same molecule, the AUC (Mus musculus [7]) was 222 µmol·min/L, the AUC (Mus musculus [8]) was 104 µmol·min/L and the Drug metabolism (Liver microsome [9]) was “Active”. The Drug metabolism (Liver microsome [10]) was “Active”, the Drug metabolism (Liver microsome [11]) was “Active” and the Drug metabolism (Liver microsome [12]) was “Active”. For the same molecule, the Drug metabolism [13] was “Active”, the Drug metabolism [14] was “Active” and the hepatic extraction ratio at 40 min, 1 µM [15] was over 0.8. The hepatic extraction ratio at 40 min, 1 µM [16] was over 0.8, the pIC50 (CHO) was 4.98 and the solubility kinetic at 2 h [17] was 194 µM (≈ 97.9 µg/mL). For the same molecule, the solubility kinetic at 2 h [18] was 25 µM (≈ 12.6 µg/mL), the “Ratio IC50” value (Plasmodium falciparum [19]) was 20 and the pIC50 (Plasmodium falciparum [20]) was 7.52. For the same molecule, the pIC50 (Plasmodium falciparum [21]) was 8.10 and the pIC50 (Plasmodium falciparum [22]) was 9.40.
With CC(C)(C)n1nnnc1C(NCCCNc1ccnc2cc(Cl)ccc12)c1ccccc1 (configuration not stated) the “Ratio IC50” value (Plasmodium falciparum [19]) was 13.5, the pIC50 (Plasmodium falciparum [20]) was 7.41 and the pIC50 (Plasmodium falciparum [21]) was 7.57. For the same molecule, the pIC50 (Plasmodium falciparum [22]) was 8.70.
